Measurements: ChEMBL document CHEMBL4480455, “Anti-inflammatory Property of Imperatorin on Alveolar Macrophages and Inflammatory Lung Injury” (J Nat Prod, 2019)
Calls of active or inactive are those of the source. The calls are words filed in the database; no cut-off is given here.

Assays:
Mus musculus [1] = organism: Mus musculus; assay: Antiinflammatory activity in mouse MHS cells assessed as reduction in zymosan-induced PGE2 production at 1.5 to 15 ug/ml preincubated for 30 mins followed by zymosan challenge and measured after 6 to 24 hrs by ELISA; format: functional, cell-based
Method in brief: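 MH-S cells pretreated for 30 min, then given zymosan 10 μg/mL for 24 h. Supernatant PGE2 measured by competitive ELISA: acetylcholinesterase tracer plus monoclonal antibody, 4 °C for 18 h, Ellman's reagent development, absorbance at 405 nm. Mean ± SD, n≥3.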

[2] = Effect on nitrite level in mouse MHS cells at 1.5 to 15 ug/ml after 30 mins by Griess assay; format: ADME, cell-based; conditions: 0.5 h
[3] = Cytotoxicity against mouse MHS cells assessed as effect on cell viability at 1.5 to 15 ug/ml measured after 30 mins by sulforhodamine B assay; format: cell-based; conditions: 0.5 h
[4] = Cytotoxicity against zymosan-induced mouse MHS cells assessed as effect on cell viability at 1.5 to 15 ug/ml preincubated for 30 mins followed by zymosan challenge and measured after 6 to 24 hrs by sulforhodamine B assay; format: cell-based
Method in brief: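 MH-S cells exposed to test agent and zymosan (10 μg/mL). Viability by sulforhodamine B: fixed in 10% trichloroacetic acid, stained 30 min with 0.4% (w/v) SRB, dissolved in 10 mM Tris, read at OD 515 nm. Mean ± SD, n≥3.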

Mus musculus [5] = organism: Mus musculus; assay: Antiinflammatory activity in mouse MHS cells assessed as reduction in zymosan-induced IL-6 mRNA expression preincubated for 30 mins followed by zymosan challenge and measured after 6 to 24 hrs by TRIzol reagent based qRT-PCR analysis; format: functional, cell-based
Method in brief: (§1)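 MH-S alveolar macrophages grown in RPMI 1640 with 10% FBS at 37 °C and 5% CO2. Cells pretreated for 30 min, then given zymosan 10 μg/mL for 6 h. mRNA measured by SYBR Green real-time PCR (95 °C 10 min; 42 cycles of 95 °C 10 s, 60 °C 60 s) with actin as reference. Normalized to control; mean ± SD, n≥3.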

Mus musculus [6] = organism: Mus musculus; assay: Antiinflammatory activity in mouse MHS cells assessed as reduction in zymosan-induced TNFalpha mRNA expression preincubated for 30 mins followed by zymosan challenge and measured after 6 to 24 hrs by TRIzol reagent based qRT-PCR analysis; format: functional, cell-based; method in brief: as §1
Mus musculus [7] = organism: Mus musculus; assay: Antiinflammatory activity in mouse MHS cells assessed as reduction in zymosan-induced IL-6 protein expression at 1.5 to 15 ug/ml preincubated for 30 mins followed by zymosan challenge and measured after 6 to 24 hrs; format: functional, cell-based
Method in brief: (§2)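 MH-S cells pretreated for 30 min, then given zymosan 10 μg/mL for 24 h. IL-6 and TNFα protein in culture supernatant assessed by cytokine array. Values normalized to control; mean ± SD, n≥3.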

Mus musculus [8] = organism: Mus musculus; assay: Antiinflammatory activity in mouse MHS cells assessed as reduction in zymosan-induced TNFalpha protein expression at 1.5 to 15 ug/ml preincubated for 30 mins followed by zymosan challenge and measured after 6 to 24 hrs; format: functional, cell-based; method in brief: as §2
[9] = molecular target: Tyrosine-protein kinase JAK1 (Mus musculus) (UniProt P52332); assay: Inhibition of zymosan-induced JAK1 phosphorylation in mouse MHS cells preincubated for 30 mins followed by zymosan challenge and measured after 6 to 24 hrs by Western blot analysis; format: cell-based
[10] = molecular target: Signal transducer and activator of transcription 3 (Mus musculus) (UniProt P42227); assay: Inhibition of zymosan-induced STAT3 phosphorylation in mouse MHS cells preincubated for 30 mins followed by zymosan challenge and measured after 6 to 24 hrs by Western blot analysis; format: cell-based
[11] = molecular target: Tyrosine-protein kinase JAK1 (Mus musculus) (UniProt P52332); assay: Inhibition of zymosan-induced JAK1 phosphorylation in mouse MHS cells assessed as phosphorylated JAK1 level at 1.5 ug/ml by Western blot analysis relative to tubulin (reference value: 2.2); format: cell-based
Method in brief: (§3)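 MH-S cells pretreated, then stimulated with zymosan 10 μg/mL. Phospho-JAK1 (Y1022/1023), phospho-STAT3 (Y705) and phospho-IKKα/β detected by Western blot against total protein and tubulin. Zymosan time course 1–30 min for JAK1/STAT3 and 1–60 min for IKK. Normalized to control; mean ± SD, n≥3.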

[12] = molecular target: Tyrosine-protein kinase JAK1 (Mus musculus) (UniProt P52332); assay: Inhibition of zymosan-induced JAK1 phosphorylation in mouse MHS cells assessed as phosphorylated JAK1 level at 15 ug/ml by Western blot analysis relative to tubulin (reference value: 2.2); format: cell-based; method in brief: as §3
[13] = molecular target: Signal transducer and activator of transcription 3 (Mus musculus) (UniProt P42227); assay: Inhibition of zymosan-induced STAT3 phosphorylation in mouse MHS cells assessed as phosphorylated STAT3 level at 1.5 ug/ml by Western blot analysis relative to tubulin (reference value: 2.1); format: cell-based; method in brief: as §3
[14] = molecular target: Signal transducer and activator of transcription 3 (Mus musculus) (UniProt P42227); assay: Inhibition of zymosan-induced STAT3 phosphorylation in mouse MHS cells assessed as phosphorylated STAT3 level at 15 ug/ml by Western blot analysis relative to tubulin (reference value: 2.1); format: cell-based; method in brief: as §3
[15] = molecular target: Tyrosine-protein kinase JAK1 (Mus musculus) (UniProt P52332); assay: Effect on JAK1 phosphorylation in mouse MHS cells assessed as phosphorylated JAK1 level at 15 ug/ml by Western blot analysis relative to tubulin (reference value: 1); format: cell-based
[16] = molecular target: Signal transducer and activator of transcription 3 (Mus musculus) (UniProt P42227); assay: Effect on STAT3 phosphorylation in mouse MHS cells assessed as phosphorylated STAT3 level at 15 ug/ml by Western blot analysis relative to tubulin (reference value: 1); format: cell-based
[17] = molecular target: T1, I-kappa-B kinase (Mus musculus) (UniProt Q60680+O88351+O88522); assay: Inhibition of zymosan-induced IKK phosphorylation in mouse MHS cells by Western blot analysis; format: cell-based; method in brief: as §3
[18] = molecular target: T1, I-kappa-B kinase (Mus musculus); assay: Inhibition of zymosan-induced IKK phosphorylation in mouse MHS cells assessed as phosphorylated IKK level at 1.5 ug/ml by Western blot analysis relative to tubulin (reference value: 1.8); format: cell-based; method in brief: as §3
[19] = molecular target: T1, I-kappa-B kinase (Mus musculus); assay: Inhibition of zymosan-induced IKK phosphorylation in mouse MHS cells assessed as phosphorylated IKK level at 15 ug/ml by Western blot analysis relative to tubulin (reference value: 1.8); format: cell-based; method in brief: as §3
[20] = molecular target: T1, I-kappa-B kinase (Mus musculus); assay: Effect on IKK phosphorylation in mouse MHS cells assessed as phosphorylated IKK level at 15 ug/ml by Western blot analysis relative to tubulin (reference value: 1); format: cell-based
[21] = molecular target: Transcription factor p65 (Mus musculus) (UniProt Q04207); assay: Inhibition of zymosan-induced NFkappaB p65 nuclear translocation in mouse MHS cells at 15 ug/ml by DAPI staining based immunofluorescence microscopic analysis; format: cell-based
Method in brief: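 MH-S cells on coverslips pretreated, then given zymosan 10 μg/mL for 3 h. Fixed in 4% paraformaldehyde, permeabilized with 1% Triton X-100, blocked with 4% skim milk. Anti-p65 at 4 °C overnight, FITC secondary 1 h, DAPI nuclear counterstain. Fluorescence microscopy; at least three experiments.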

[22] = Effect on PGE2 level in mouse MHS cells at 1.5 to 15 ug/ml after 30 mins; conditions: 0.5 h

Signal transducer and activator of transcription 3 (Mus musculus), sequence (P42227 whole entry): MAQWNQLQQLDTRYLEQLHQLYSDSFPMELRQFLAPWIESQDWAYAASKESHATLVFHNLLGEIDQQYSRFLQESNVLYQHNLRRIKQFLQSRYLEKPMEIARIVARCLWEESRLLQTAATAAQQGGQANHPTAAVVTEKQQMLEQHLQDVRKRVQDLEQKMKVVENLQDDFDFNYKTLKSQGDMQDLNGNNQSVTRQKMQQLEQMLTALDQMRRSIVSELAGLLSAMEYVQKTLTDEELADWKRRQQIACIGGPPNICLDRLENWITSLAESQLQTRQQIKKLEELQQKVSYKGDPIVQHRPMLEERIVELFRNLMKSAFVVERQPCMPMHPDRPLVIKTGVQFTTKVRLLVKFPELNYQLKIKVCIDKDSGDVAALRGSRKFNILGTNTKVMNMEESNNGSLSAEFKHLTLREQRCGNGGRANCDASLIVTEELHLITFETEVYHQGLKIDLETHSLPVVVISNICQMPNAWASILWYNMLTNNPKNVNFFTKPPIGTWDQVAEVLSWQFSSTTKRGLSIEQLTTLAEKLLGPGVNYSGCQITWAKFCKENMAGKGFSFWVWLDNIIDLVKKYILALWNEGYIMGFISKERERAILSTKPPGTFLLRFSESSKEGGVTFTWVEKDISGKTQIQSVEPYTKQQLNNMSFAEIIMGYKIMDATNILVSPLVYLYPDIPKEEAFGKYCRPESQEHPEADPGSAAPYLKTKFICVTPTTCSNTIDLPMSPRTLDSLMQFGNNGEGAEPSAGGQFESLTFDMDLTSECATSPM
Tyrosine-protein kinase JAK1 (Mus musculus), sequence (P52332 whole entry): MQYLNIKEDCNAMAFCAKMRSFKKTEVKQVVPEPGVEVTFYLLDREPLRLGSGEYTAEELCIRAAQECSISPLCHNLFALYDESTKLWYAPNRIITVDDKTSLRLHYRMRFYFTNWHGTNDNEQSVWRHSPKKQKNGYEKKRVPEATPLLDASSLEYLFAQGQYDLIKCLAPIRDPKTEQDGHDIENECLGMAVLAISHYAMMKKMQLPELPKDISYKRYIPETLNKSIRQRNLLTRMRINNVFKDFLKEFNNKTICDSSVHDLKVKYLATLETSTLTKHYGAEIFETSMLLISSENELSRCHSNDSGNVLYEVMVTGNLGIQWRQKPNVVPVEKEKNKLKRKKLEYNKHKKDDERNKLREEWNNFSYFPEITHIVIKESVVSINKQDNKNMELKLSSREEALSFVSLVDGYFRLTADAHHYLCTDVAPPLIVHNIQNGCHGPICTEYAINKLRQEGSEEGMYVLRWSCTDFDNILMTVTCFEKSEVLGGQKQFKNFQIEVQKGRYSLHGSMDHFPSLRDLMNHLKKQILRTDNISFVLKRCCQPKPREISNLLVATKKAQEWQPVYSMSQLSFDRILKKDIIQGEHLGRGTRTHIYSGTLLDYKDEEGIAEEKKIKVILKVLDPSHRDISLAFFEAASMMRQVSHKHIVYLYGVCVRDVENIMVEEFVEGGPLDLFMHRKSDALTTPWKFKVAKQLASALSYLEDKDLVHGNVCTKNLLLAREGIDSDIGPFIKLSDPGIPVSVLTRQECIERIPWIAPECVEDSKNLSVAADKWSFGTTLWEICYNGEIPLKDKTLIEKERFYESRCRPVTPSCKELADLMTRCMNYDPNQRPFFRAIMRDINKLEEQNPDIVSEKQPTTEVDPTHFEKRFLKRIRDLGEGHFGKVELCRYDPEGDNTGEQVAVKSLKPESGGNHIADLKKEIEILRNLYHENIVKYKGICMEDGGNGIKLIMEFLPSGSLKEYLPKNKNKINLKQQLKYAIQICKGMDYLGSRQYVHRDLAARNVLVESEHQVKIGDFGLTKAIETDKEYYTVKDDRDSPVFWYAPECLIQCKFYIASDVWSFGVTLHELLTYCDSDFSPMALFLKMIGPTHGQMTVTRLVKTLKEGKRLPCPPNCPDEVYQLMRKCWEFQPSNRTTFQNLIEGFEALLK
Transcription factor p65 (Mus musculus), sequence (Q04207 whole entry): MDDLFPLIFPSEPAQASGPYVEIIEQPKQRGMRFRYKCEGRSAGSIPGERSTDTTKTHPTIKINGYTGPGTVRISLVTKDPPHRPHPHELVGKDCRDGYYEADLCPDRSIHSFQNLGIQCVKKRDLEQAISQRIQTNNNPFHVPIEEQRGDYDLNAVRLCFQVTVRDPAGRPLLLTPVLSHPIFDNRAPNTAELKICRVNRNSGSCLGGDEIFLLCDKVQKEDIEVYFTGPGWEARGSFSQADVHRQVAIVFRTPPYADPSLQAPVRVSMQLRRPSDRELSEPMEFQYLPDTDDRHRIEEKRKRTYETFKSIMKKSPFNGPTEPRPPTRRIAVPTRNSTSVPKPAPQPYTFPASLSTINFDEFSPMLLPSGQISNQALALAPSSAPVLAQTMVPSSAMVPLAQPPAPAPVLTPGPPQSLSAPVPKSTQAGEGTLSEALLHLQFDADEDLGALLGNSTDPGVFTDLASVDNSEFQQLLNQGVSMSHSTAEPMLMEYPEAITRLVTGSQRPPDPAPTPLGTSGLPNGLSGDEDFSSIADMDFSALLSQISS

Compound: CC(C)=CCOc1c2occc2cc2ccc(=O)oc12 [PENTOSALEN]
- Activity (Mus musculus [1]): Active
- Activity [2]: Non-Toxic
- Activity [3]: Non-Toxic
- Activity [4]: Non-Toxic
- Activity (Mus musculus [5]): Dose-dependent effect
- Activity (Mus musculus [6]): Dose-dependent effect
- Activity (Mus musculus [7]): Active
- Activity (Mus musculus [8]): Active
- inhibition [9]: Dose-dependent effect
- inhibition [10]: Dose-dependent effect
- fold change (FC) [11]: 2.2
- fold change (FC) [12]: 1.3
- fold change (FC) [13]: 1.8
- fold change (FC) [14]: 1.3
- fold change (FC) [15]: 1.2
- fold change (FC) [16]: 1.2
- inhibition [17]: Dose-dependent effect
- fold change (FC) [18]: 1.2
- fold change (FC) [19]: 1
- fold change (FC) [20]: 1
- inhibition [21]: Active
- Activity [22]: Non-Toxic
